In ChEMBL document CHEMBL4732105, “First orally bioavailable prodrug of proteolysis targeting chimera (PROTAC) degrades cyclin-dependent kinases 2/4/6 in vivo” (Eur J Med Chem, 2021):
Activity calls are given as the source filed them. No cut-off for these calls is given here.

Columns and labels:
[1] = Tmax in Sprague-Dawley rat at 10 mg/kg, iv; type: ADME, organism-based; details: in vivo
Procedure, shortened: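 SD rats, n = 3, single dose of prodrug: IV by tail vein at 10 mg/Kg, or PO at 200 mg/Kg. Plasma levels of prodrug and released active degrader followed over 0–12 h. Parameters derived by a non-compartmental model.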

[2] = tested on: B16-F10; assay: Induction of apoptosis in mouse B16F10 cells assessed as early apoptotic cells at 125 nM incubated for 48 hrs by Annexin V-FITC/PI staining based flow cytometry (reference value: 3.52%); type: functional
[3] = tested on: B16-F10; assay: Induction of apoptosis in mouse B16F10 cells assessed as late apoptotic cells at 125 nM incubated for 48 hrs by Annexin V-FITC/PI staining based flow cytometry (reference value: 0.551%); type: functional
[4] = tested on: B16-F10; assay: Induction of apoptosis in mouse B16F10 cells assessed as decrease in Bcl-2 level upto 1000 nM incubated for 48 hrs by Western blot analysis; type: functional, cell-based; details: dose nM <=1000, time 48.0 hrs
Procedure, shortened: (§1)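 A375 and B16F10 cells incubated with compound for 48 h. Cleaved caspase-3, cleaved PARP, total P53, Bcl-2 and Bax measured by western blot.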

[5] = tested on: B16-F10; assay: Induction of apoptosis in mouse B16F10 cells incubated for 48 hrs by Annexin V-FITC/PI staining based flow cytometry; type: functional, cell-based; details: dose nM <=1000, time 48.0 hrs
[6] = tested on: B16-F10; assay: Induction of apoptosis in mouse B16F10 cells assessed as late apoptotic cells at 500 nM incubated for 48 hrs by Annexin V-FITC/PI staining based flow cytometry (reference value: 0.551%); type: functional
[7] = tested on: A-375; assay: Induction of apoptosis in human A-375 cells assessed as early apoptotic cells at 250 nM incubated for 48 hrs by Annexin V-FITC/PI staining based flow cytometry (reference value: 2.82%); type: functional
[8] = target: T1, Protein cereblon/Cyclin-dependent kinase 2 (Mus musculus) (UniProt P97377+Q8C7D2); assay: Protac activity at CRBN/CDK2 in mouse B16F10 cells assessed as induction of CDK2 protein degradation at 100 nM for 6 hrsin presence of Pomalidomide by Western blot analysis; type: cell-based; details: B16-F10, time 6.0 hrs
T1 sequence (Q8C7D2 whole entry, looked up, other chains not shown): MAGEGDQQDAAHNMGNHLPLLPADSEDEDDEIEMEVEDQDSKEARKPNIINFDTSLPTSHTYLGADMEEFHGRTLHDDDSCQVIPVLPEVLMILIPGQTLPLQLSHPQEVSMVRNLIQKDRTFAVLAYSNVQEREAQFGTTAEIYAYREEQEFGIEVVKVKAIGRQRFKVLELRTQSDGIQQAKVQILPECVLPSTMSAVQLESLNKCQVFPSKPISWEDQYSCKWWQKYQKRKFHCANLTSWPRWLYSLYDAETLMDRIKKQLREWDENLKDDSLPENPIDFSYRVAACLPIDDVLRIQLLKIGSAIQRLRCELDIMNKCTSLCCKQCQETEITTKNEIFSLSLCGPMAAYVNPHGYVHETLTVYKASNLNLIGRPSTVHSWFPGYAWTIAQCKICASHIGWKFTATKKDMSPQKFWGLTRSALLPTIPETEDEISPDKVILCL
Procedure, shortened: (§2)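 B16F10 cells pre-treated 2 h with DMSO, pomalidomide (10 μM), MG132 (20 μM) or a parent CDK ligand, then exposed to 100 nM degrader for 6 h. CDK2/4/6 protein levels read by western blot.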

[9] = target: Protein cereblon/Cyclin-dependent kinase 6 (Mus musculus) (UniProt Q8C7D2+Q64261); assay: Protac activity at CRBN/CDK6 in mouse B16F10 cells assessed as induction of CDK6 protein degradation at 100 nM for 6 hrs in presence of proteasome inhibitor MG132 by Western blot analysis; type: cell-based; details: B16-F10; procedure, shortened: as §2
Protein cereblon/Cyclin-dependent kinase 6 (Mus musculus), sequence (Q64261 whole entry, looked up): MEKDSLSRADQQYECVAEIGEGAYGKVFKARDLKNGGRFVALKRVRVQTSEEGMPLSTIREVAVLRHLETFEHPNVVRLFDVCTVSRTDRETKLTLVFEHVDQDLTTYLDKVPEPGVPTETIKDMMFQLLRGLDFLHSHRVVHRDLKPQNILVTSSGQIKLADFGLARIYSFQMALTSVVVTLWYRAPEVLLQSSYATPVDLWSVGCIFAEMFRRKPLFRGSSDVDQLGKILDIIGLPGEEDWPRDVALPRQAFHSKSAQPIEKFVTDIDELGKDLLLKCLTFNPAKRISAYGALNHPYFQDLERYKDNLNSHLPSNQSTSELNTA
Protein cereblon/Cyclin-dependent kinase 6 (Mus musculus), sequence (Q8C7D2 whole entry, looked up): as the sequence (Q8C7D2 whole entry, looked up, other chains not shown) above

[10] = tested on: A-375; assay: Induction of apoptosis in human A-375 cells assessed as necrotic cells at 250 nM incubated for 48 hrs by Annexin V-FITC/PI staining based flow cytometry (reference value: 0.602%); type: functional
[11] = target: Protein cereblon/Cyclin-dependent kinase 2 (Homo sapiens) (UniProt P24941+Q96SW2); assay: Protac activity at CRBN/CDK2 in human A-375 cells assessed as induction of CDK2 protein degradation after 12 hrs by Western blot analysis; type: cell-based; details: dose 62.5-1000 nM
Procedure, shortened: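 B16F10 and A375 cells treated with DMSO or serial dilutions of compound for 12 h (concentration series), or for the indicated times (time course). CDK2, CDK4 and CDK6 protein levels determined by western blot.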

[12] = target: T1, Protein cereblon/Cyclin-dependent kinase 2 (Mus musculus); assay: Protac activity at CRBN/CDK2 in mouse B16F10 cells assessed as induction of CDK2 protein degradation at 100 nM for 6 hrsin presence of Ribociclib by Western blot analysis; type: cell-based; details: B16-F10, time 6.0 hrs
[13] = tested on: A-375; assay: Inhibition of colony formation in human A-375 cells at 250 to 500 nM measured after 7 days by crystal violet staining based colony formation assay; type: functional, cell-based; details: dose 250-500 nM, time 7.0 day
Procedure, shortened: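 Colony formation (long-term growth) assay in A375 and B16F10 cells under continuous compound exposure for 7 days, then clonogenic growth quantified. Mean ± SD, n = 3; Student's t-test.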

[14] = target: T1, Protein cereblon/Cyclin-dependent kinase 2 (Mus musculus); assay: Protac activity at CRBN/CDK2 in mouse B16F10 cells assessed as induction of CDK2 protein degradation at 100 nM for 6 hrsin presence of methyl 6-(7-cyclopentyl-6-(dimethylcarbamoyl)-7H-pyrrolo[2,3-d]pyrimidin-2-ylamino)nicotinate by Western blot analysis; type: cell-based; details: B16-F10, time 6.0 hrs; procedure, shortened: as §2
[15] = tested on: A-375; assay: Induction of cell cycle arrest in human A-375 cells assessed as accumulation at G1 phase at 1000 uM incubated for 48 hrs by propidium iodide staining based flow cytometry (reference value: 58.26%); type: functional
Procedure, shortened: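 Tumor cells incubated 48 h in complete medium with compound or DMSO at various concentrations, stained with propidium iodide, and DNA content read by flow cytometry. G0/G1, S and G2/M fractions reported; mean ± SD, n = 3, Student's t-test.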

[16] = target: Protein cereblon/Cyclin-dependent kinase 4 (Mus musculus) (UniProt P30285+Q8C7D2); assay: Protac activity at CRBN/CDK4 in mouse B16F10 cells assessed as induction of CDK4 protein degradation at 100 nM for 6 hrsin presence of methyl 6-(7-cyclopentyl-6-(dimethylcarbamoyl)-7H-pyrrolo[2,3-d]pyrimidin-2-ylamino)nicotinate by Western blot analysis; type: cell-based; details: B16-F10, time 6.0 hrs; procedure, shortened: as §2
Protein cereblon/Cyclin-dependent kinase 4 (Mus musculus), sequence (P30285 whole entry, looked up): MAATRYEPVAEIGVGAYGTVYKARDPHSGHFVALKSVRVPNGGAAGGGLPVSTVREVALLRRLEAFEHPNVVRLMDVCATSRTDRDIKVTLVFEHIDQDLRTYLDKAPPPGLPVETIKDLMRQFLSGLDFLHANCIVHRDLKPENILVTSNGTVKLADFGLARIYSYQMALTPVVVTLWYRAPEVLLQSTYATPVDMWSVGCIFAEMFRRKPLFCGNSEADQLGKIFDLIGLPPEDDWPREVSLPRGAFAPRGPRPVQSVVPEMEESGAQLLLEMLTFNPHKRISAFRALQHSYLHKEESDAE
Protein cereblon/Cyclin-dependent kinase 4 (Mus musculus), sequence (Q8C7D2 whole entry, looked up): as the sequence (Q8C7D2 whole entry, looked up, other chains not shown) above

[17] = tested on: B16-F10; assay: Induction of cell cycle arrest in mouse B16-F10 cells assessed as accumulation at G2 phase at 25 uM incubated for 48 hrs by propidium iodide staining based flow cytometry (reference value: 18.22%); type: functional
[18] = tested on: A-375; assay: Induction of apoptosis in human A-375 cells assessed as increase in cleaved PARP level incubated for 48 hrs by Western blot analysis; type: functional, cell-based; details: dose nM <=2000, time 48.0 hrs; procedure, shortened: as §1
[19] = tested on: B16-F10; assay: Induction of cell cycle arrest in mouse B16F10 cells assessed as accumulation at G2/M phase upto 100 uM incubated for 48 hrs by propidium iodide staining based flow cytometry; type: functional; details: dose microM <=100, time 48.0 hrs
[20] = tested on: B16-F10; assay: Induction of apoptosis in mouse B16F10 cells assessed as increase in bax level upto 1000 nM incubated for 48 hrs by Western blot analysis; type: functional, cell-based; details: dose nM <=1000, time 48.0 hrs; procedure, shortened: as §1
[21] = tested on: B16-F10; assay: Induction of apoptosis in mouse B16F10 cells assessed as increase in cleaved PARP level incubated for 48 hrs by Western blot analysis; type: functional, cell-based; details: dose nM <=1000, time 48.0 hrs; procedure, shortened: as §1
[22] = tested on: A-375; assay: Induction of apoptosis in human A-375 cells assessed as viable cells at 500 nM incubated for 48 hrs by Annexin V-FITC/PI staining based flow cytometry (reference value: 93.3%); type: functional; details: read-out: Activity
[23] = tested on: B16-F10; assay: Induction of apoptosis in mouse B16F10 cells assessed as early apoptotic cells at 250 nM incubated for 48 hrs by Annexin V-FITC/PI staining based flow cytometry (reference value: 3.52%); type: functional
[24] = tested on: B16-F10; assay: Induction of apoptosis in mouse B16F10 cells assessed as viable cells at 250 nM incubated for 48 hrs by Annexin V-FITC/PI staining based flow cytometry (reference value: 95.9%); type: functional; details: read-out: Activity
[25] = tested on: A-375; assay: Induction of apoptosis in human A-375 cells assessed as early apoptotic cells at 1000 nM incubated for 48 hrs by Annexin V-FITC/PI staining based flow cytometry (reference value: 2.82%); type: functional
[26] = tested on: A-375; assay: Induction of apoptosis in human A-375 cells assessed as increase in bax level upto 2000 nM incubated for 48 hrs by Western blot analysis; type: functional, cell-based; details: dose nM <=2000, time 48.0 hrs; procedure, shortened: as §1

CN(C)C(=O)c1cc2cnc(Nc3ccc(C(=O)NCCCCCCNc4cccc5c4C(=O)N(C4CCC(=O)NC4=O)C5=O)cc3)nc2n1C1CCCC1 (stereo unspecified)
Tmax [1]: 45 min
Activity [2]: 7.15%
Activity [3]: 6.5%
Activity [4]: Active
Activity [5]: Dose-dependent effect
Activity [6]: 1.63%
Activity [7]: 5.54%
Activity [8]: inactive
Activity [9]: inactive
Activity [10]: 0.144%
Activity [11]: Dose-dependent effect
Activity [12]: Active
inhibition [13]: Active
Activity [14]: inactive
Activity [15]: 74.09%
Activity [16]: inactive
Activity [17]: 19.56%
Activity [18]: Dose-dependent effect
Activity [19]: Active
Activity [20]: Active
Activity [21]: Dose-dependent effect
viability at 0.5 µM [22]: 85.2%
Activity [23]: 70.3%
viability at 0.25 µM [24]: 23.4%
Activity [25]: 29.3%
Activity [26]: Active
